Published values of several laboratories.
ache: Acetylcholinesterase (ache, Electrophorus electricus, UniProt O42275)
MAP3K21: Mitogen-activated protein kinase kinase kinase 21 (MAP3K21, Homo sapiens, UniProt Q5TCX8)
STK17B: Serine/threonine-protein kinase 17B (STK17B, Homo sapiens, UniProt O94768)
STK32A: Serine/threonine-protein kinase 32A (STK32A, Homo sapiens, UniProt Q8WU08)

| SMILES | target | assay | conditions | measurement | value |
| --- | --- | --- | --- | --- | --- |
| CC(C)(C)c1nc2c(s1)c1nc(N)ncc1c1ccc(NS(=O)(=O)c3c(F)cccc3F)c(F)c12 | Ribosomal protein S6 kinase beta-2 (RPS6KB2, Homo sapiens, UniProt Q9UBS0) | enzyme activity, inhibitor, radiometric | 1 µM | remaining activity | 90% |
| N#Cc1ccc(/C=C/CN(CC[C@H](N)C(=O)O)C[C@H]2O[C@@H](n3cnc4c(N)ncnc43)[C@H](O)[C@@H]2O)cc1 | Histone-arginine methyltransferase CARM1 (CARM1, Homo sapiens, UniProt Q86X55) | enzyme activity, inhibitor | 1 µM | activity vs control | 100% |
| COc1cc2c(cc1OC)C(=O)N(CC1CCN(Cc3cccc(C#N)c3)CC1)C2 | ache | enzyme activity, inhibitor | 1 µM | inhibition | 4.99% |
| CC(C)(C)c1nc(-c2cccc(NS(=O)(=O)c3c(F)cccc3F)c2F)c(-c2ccnc(N)n2)s1 | MAP3K21 | enzyme activity, inhibitor, radiometric | 1 µM | remaining activity | 92% |
| Cc1ccc(C(=O)NCc2ccsc2)cc1C#Cc1cn(C(C)C)c2ncnc(N)c12 | MAP3K21 | enzyme activity, inhibitor | 1 µM | activity vs control | 81% |
| NS(=O)(=O)c1ccc(CNc2nc(Nc3cccc(NC(=O)N4CCCC4)c3)ncc2C2CC2)cc1 | STK17B | enzyme activity, inhibitor, radiometric | 1 µM | remaining activity | 77% |
| COc1cc2c(cc1OC)C(=O)N(CC1CCN(Cc3ccccn3)CC1)C2 | ache | enzyme activity, inhibitor | 1 µM | inhibition | 8.01% |
| COC(=O)C(C)Oc1ccc2c(C)cc(=O)oc2c1 (stereo not drawn) | Aldehyde dehydrogenase 1A1 (ALDH1A1, Homo sapiens, UniProt P00352, N121S) | enzyme activity, inhibitor, absorbance | 10 µM | remaining activity | 82.8% |
| Cc1nn(CC(F)(F)F)cc1Nc1ncc(Br)c(NCc2ccc(S(N)(=O)=O)cc2)n1 | STK17B | enzyme activity, inhibitor, radiometric | 1 µM | remaining activity | 47% |
| COc1cc2c(cc1OC)C(=O)N(Cc1n[nH]c3ccccc13)C2 | ache | enzyme activity, inhibitor | 1 µM | inhibition | 5.12% |
| O=C(NCCCNc1nc(Nc2cccc(NC(=O)N3CCCC3)c2)ncc1I)c1cccs1 | STK17B | enzyme activity, inhibitor, radiometric | 1 µM | remaining activity | 4% |
| COc1cc2c(cc1OC)C(=O)N(CCc1c[nH]c3ccccc13)C2 | ache | enzyme activity, inhibitor | 1 µM | inhibition | -4.59% |
| c1cc(CN2CCOCC2)cc(Nc2ncc(C3CC3)c(NCCc3c[nH]cn3)n2)c1 | STK17B | enzyme activity, inhibitor, radiometric | 1 µM | remaining activity | 14% |
| O[C@@H]1[C@H](O)CO[C@H]1n1cnc2c(NCc3cccc(Cl)c3)ncnc21 | Adenosine receptor A1 (ADORA1, Homo sapiens, UniProt P30542) | ligand displacement, radioligand | 10 µM, cell membranes | inhibition | 35% |
| CCCOc1ccc(OC)c(F)c1C(=O)c1ccc(C(=O)N[C@@H]2CNC[C@H]2NC(=O)c2ccc3[nH]ncc3c2)cc1 | RAC-gamma serine/threonine-protein kinase (AKT3, Homo sapiens, UniProt Q9Y243) | enzyme activity, inhibitor | 0.1 µM | remaining activity | 88% |
| COc1cc2c(cc1OC)C(=O)N(Cc1ccc3ccccc3n1)C2 | ache | enzyme activity, inhibitor | 1 µM | inhibition | 3.28% |
| CN1CCc2cc(Nc3ncc(C4CC4)c(NCCCNC(=O)C4CCC4)n3)ccc2C1 | STK17B | enzyme activity, inhibitor, radiometric | 1 µM | remaining activity | 4% |
| Cn1c2c(c3ccc(Cl)c(Cl)c31)C(C#N)C1(CCOCC1)NC2=O (stereo not drawn) | STK32A | thermal stability, DSF | 10 µM | ΔTm | -0.3 °C |
| COc1nccc(CN2Cc3cc(OC)c(OC)cc3C2=O)n1 | ache | enzyme activity, inhibitor | 1 µM | inhibition | -0.39% |
| O=C(Nc1cccc(Nc2ncc(Br)c(NCCc3cnc[nH]3)n2)c1)N1CCCC1 | STK17B | enzyme activity, inhibitor, radiometric | 1 µM | remaining activity | 1% |
| N#CC1c2c([nH]c3c(Cl)c(Cl)ccc23)C(=O)NC12CCCCC2 (racemic) | STK32A | thermal stability, DSF | 10 µM | ΔTm | 0.1 °C |
| CCCCCCCOc1ccc(CCC(N)(CO)COP(=O)(O)O)cc1C(F)(F)F (stereo not drawn) | Sphingosine 1-phosphate receptor 1 (S1PR1, Homo sapiens, UniProt P21453) | calcium signal, agonist, fluorescence | – | Emax | 92% |
| COc1cc2c(cc1OC)C(=O)N(Cc1cnc3c(c1)OCCN3C)C2 | ache | enzyme activity, inhibitor | 1 µM | inhibition | 1.71% |
| NS(=O)(=O)c1ccc(CNc2ccnc(Nc3cccc(NC(=O)N4CCCC4)c3)n2)cc1 | STK17B | enzyme activity, inhibitor, radiometric | 1 µM | remaining activity | 96% |
| Cn1c2c(Cl)c(Cl)ccc2c2cn[nH]c(=O)c21 | STK32A | thermal stability, DSF | 10 µM | ΔTm | -0.4 °C |
| FC(F)(F)Oc1cccc(-c2cnc3ccc(-c4ccncc4)nn23)c1 | Mitogen-activated protein kinase kinase kinase kinase 3 (MAP4K3, Homo sapiens, UniProt Q8IVH8) | enzyme activity, inhibitor, radiometric | 5 µM | activity vs control | 39% |
| O=C(NCCCNc1nc(Nc2cccc(CN3CCOCC3)c2)ncc1C1CC1)C1CCC1 | STK17B | enzyme activity, inhibitor, radiometric | 1 µM | remaining activity | 7% |
